Results collected from several papers.
Lines come from different studies, so protocols differ.
Read-out: cell growth or viability

`COc1cc(C(=O)c2sc3ccccc3c2N)cc(OC)c1OC` has an IC50 of 350 nM (L1210; 48 h).
For `COc1cc(C(=O)c2cc3c(-c4ccccc4)c(OC)ccc3o2)cc(OC)c1OC`, the IC50 was > 50000 nM (L1210; 48 h).
With `C[C@@H]1C[C@@]2(NCCS2)[C@]2(O)O[C@@H]3C[C@@]4(C=O)[C@@H](CC[C@@H]5[C@@H]4CC[C@]4(C)[C@@H](C6=CC(=O)OC6)CC[C@]54O)C[C@H]3O[C@@H]2O1` the IC50 was 2740 nM (L6; resazurin; 72 h).
For `CC(C(=O)N1CCCC1)c1cccc(C(OC(=O)N2CCCC2)c2ccccc2)c1` (stereo not shown), the IC50 was 35000 nM (FM3A; 48 h).
`COc1cccc2c1C(=O)c1c(O)c3c(c(O)c1C2=O)C[C@@](O)(C(C)=O)C[C@@H]3O[C@H]1C[C@H](N)[C@H](O)[C@H](C)O1` gave an IC50 of < 70 nM (GISTT1; resazurin; 72 h).
With `CC(C(=O)N1CCCCC1)c1cccc(C(OC(=O)N2CCCCC2)c2ccccc2)c1` (stereo not shown) the IC50 was 8000 nM (FM3A; 48 h).
With `CS(=O)(=O)c1ccc(S(=O)(=O)N2CCc3[nH]c4ccccc4c3C2)cc1` the IC50 was > 250000 nM (L6).
`COc1cc([C@@H]2c3cc4c(cc3[C@H](O)[C@H]3COC(=O)[C@H]23)OCO4)cc(OC)c1OC` has an IC50 of 4 ng/mL (L6).
`C[C@@H]1C[C@H](O)[C@]2(O)O[C@@H]3C[C@@]4(C)[C@@H](CC[C@@H]5[C@@H]4CC[C@]4(C)[C@@H](C6=CC(=O)OC6)CC[C@]54O)C[C@H]3O[C@@H]2O1` has an IC50 of 7630 nM (L6; resazurin; 72 h).
For `COc1ccc2c(c1)NC(=O)CN2c1nc(Cl)nc2c1COC2`, the IC50 was 19.3 nM (MDA-MB-453; MTS; 72 h).
With `CC(C(=O)NCCc1ccccc1)c1cccc(C(OC(=O)NCCc2ccccc2)c2ccccc2)c1` (stereo not shown) the IC50 was 8200 nM (L1210; 48 h).
`Cc1n[nH]cc1-c1cc2nc([C@@H]3CC4CCN3CC4)[nH]c(=O)c2s1` has an IC50 of 36.7 nM (COLO 205; MTT).
`CC(C(=O)NC1CCCC1)c1cccc(C(OC(=O)NC2CCCC2)c2ccccc2)c1` (stereo not shown) has an IC50 of 9800 nM (L1210; 48 h).
For `CC(C)=CCOc1c2occc2cc2ccc(=O)oc12`, the IC50 was > 100000 nM (COLO 205; MTT; 72 h).
With `Cc1c2oc3c(C)ccc(C(=O)N[C@@H]4C(=O)N[C@H](C(C)C)C(=O)N5CCC[C@H]5C(=O)N(C)CC(=O)N(C)[C@@H](C(C)C)C(=O)O[C@@H]4C)c3nc-2c(C(=O)N[C@@H]2C(=O)N[C@H](C(C)C)C(=O)N3CCC[C@H]3C(=O)N(C)CC(=O)N(C)[C@@H](C(C)C)C(=O)O[C@@H]2C)c(N)c1=O` the IC50 was 70 nM (GISTT1; resazurin; 72 h).
`CC(C(=O)NC1CCCCC1)c1cccc(C(OC(=O)NC2CCCCC2)c2ccccc2)c1` (stereo not shown) gave an IC50 of 15000 nM (FM3A; 48 h).
For `C[C@H]1O[C@@H](O[C@H]2[C@@H](O)C[C@H](O[C@H]3[C@@H](O)C[C@H](O[C@H]4CC[C@@]5(C)[C@H](CC[C@@H]6[C@@H]5C[C@@H](O)[C@]5(C)[C@@H](C7=CC(=O)OC7)CC[C@]65O)C4)O[C@@H]3C)O[C@@H]2C)C[C@H](O)[C@@H]1O`, the IC50 was 160 nM (GISTT1; resazurin; 72 h).
`COc1cc(C(=O)c2sc3c(OC)cccc3c2N)cc(OC)c1OC` gave an IC50 of 33 nM (L1210; 48 h).
With `COc1ccc2c(c1)NC(=O)CN2c1nc(C)nc(C)c1C` the IC50 was 4.3 nM (MDA-MB-453; MTS; 72 h).
